From ChEMBL document CHEMBL1147577, “Design, synthesis, and SAR of anthranilamide-based factor Xa inhibitors incorporating substituted biphenyl P4 motifs” (Bioorg Med Chem Lett, 2004)

What was measured:
[1] = target: T1, Coagulation factor X (Homo sapiens, UniProt P00742); assay: Inhibitory concentration against coagulation factor Xa.
[2] = target: T1, Coagulation factor X; assay: Concentration required to double the lag time of maximum thrombin generation in human plasma-based thrombin generation assay.; format: functional, cell-free
Method in brief: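 Human plasma treated with reptilase, mixed with inhibitor serially diluted from DMSO stock, then chromogenic substrate H-b-Ala-Gly-Arg-p-nitroanilide and CaCl2. Thrombin generation started with 640 pmol/L recombinant tissue factor. Absorbance at 405 nm followed at 37 °C for 22 min. Reported as 2XTG, the inhibitor concentration that doubles the time to maximum thrombin generation.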

[3] = target: T1, Coagulation factor X; assay: Inhibition of Coagulation factor X
[4] = Oral bioavailability in rat; format: ADME, organism-based; settings: in vivo
Method in brief: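 Sprague–Dawley rats given 6 mg/kg orally, with oral bioavailability calculated.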

[5] = target: Tissue-type plasminogen activator (Homo sapiens, UniProt P00750); assay: Inhibitory activity against tissue type plasminogen activator was determined
[6] = target: Plasminogen (Homo sapiens) (UniProt P00747); assay: Inhibitory activity against plasmin was determined
[7] = target: Kallikrein-1 (Homo sapiens, UniProt P06870); assay: Inhibitory activity against kallikrein was determined
[8] = target: Serine protease 1 (Homo sapiens, UniProt P07477); assay: Inhibitory concentration against trypsin was determined
[9] = target: Vitamin K-dependent protein C (Homo sapiens, UniProt P04070); assay: Inhibitory activity against activated protein C was determined
Vitamin K-dependent protein C, sequence (P04070 43-197 limits assumed): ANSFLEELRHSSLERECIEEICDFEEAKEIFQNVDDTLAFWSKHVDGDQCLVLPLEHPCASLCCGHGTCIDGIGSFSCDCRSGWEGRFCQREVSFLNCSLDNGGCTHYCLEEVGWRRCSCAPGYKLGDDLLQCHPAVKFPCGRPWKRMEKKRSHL
Vitamin K-dependent protein C, sequence (P04070 212-461 limits assumed): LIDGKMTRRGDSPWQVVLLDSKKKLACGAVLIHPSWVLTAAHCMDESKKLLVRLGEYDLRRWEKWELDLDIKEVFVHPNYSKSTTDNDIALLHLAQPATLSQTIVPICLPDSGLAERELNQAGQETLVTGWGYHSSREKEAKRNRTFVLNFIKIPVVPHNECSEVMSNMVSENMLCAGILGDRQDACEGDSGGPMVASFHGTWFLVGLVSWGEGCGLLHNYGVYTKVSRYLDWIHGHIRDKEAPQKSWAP

T1 sequence (P00742 41-179 limits assumed): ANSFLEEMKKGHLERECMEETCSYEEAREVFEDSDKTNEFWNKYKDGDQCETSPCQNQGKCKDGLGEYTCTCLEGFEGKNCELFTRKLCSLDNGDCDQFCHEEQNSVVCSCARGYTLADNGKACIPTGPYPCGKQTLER
T1 sequence (P00742 235-488 limits assumed): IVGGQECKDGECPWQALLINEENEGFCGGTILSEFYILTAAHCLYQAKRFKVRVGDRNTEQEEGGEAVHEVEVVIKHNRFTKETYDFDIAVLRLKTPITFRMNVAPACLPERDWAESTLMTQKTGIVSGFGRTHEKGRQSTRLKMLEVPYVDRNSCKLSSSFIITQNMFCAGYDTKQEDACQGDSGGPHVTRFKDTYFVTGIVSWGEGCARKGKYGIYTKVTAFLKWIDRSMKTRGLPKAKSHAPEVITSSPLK
Kallikrein-1, sequence (P06870 whole entry): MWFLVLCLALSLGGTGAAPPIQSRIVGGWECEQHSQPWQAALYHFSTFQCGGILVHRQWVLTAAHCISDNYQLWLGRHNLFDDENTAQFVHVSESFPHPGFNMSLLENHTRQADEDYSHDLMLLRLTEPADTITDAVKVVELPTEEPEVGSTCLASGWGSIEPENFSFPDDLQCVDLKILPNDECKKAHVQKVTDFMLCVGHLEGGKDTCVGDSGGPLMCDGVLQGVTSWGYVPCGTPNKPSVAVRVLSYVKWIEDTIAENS
Serine protease 1, sequence (P07477 whole entry): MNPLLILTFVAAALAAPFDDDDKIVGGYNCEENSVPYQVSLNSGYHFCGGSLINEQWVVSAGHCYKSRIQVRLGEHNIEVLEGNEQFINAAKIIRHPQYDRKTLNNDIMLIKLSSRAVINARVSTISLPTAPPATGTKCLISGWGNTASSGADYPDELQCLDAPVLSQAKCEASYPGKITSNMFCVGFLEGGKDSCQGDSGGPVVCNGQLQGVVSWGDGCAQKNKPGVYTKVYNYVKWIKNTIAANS
Tissue-type plasminogen activator, sequence (P00750 whole entry): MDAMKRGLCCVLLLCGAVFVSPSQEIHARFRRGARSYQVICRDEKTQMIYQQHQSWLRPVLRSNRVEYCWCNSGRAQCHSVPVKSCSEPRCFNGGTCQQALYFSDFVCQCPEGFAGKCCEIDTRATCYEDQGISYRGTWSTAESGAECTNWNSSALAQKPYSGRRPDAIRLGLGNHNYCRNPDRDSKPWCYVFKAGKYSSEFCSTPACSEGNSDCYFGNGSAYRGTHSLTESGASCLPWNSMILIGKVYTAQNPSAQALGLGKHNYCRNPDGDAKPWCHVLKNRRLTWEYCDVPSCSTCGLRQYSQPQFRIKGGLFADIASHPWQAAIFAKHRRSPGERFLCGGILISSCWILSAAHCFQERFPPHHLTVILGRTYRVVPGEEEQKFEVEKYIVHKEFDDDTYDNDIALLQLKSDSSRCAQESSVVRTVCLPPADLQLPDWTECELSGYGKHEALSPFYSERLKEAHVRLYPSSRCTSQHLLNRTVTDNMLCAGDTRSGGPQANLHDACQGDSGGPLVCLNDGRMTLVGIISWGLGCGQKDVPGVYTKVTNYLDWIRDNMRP
Plasminogen (Homo sapiens), sequence (P00747 whole entry, looked up): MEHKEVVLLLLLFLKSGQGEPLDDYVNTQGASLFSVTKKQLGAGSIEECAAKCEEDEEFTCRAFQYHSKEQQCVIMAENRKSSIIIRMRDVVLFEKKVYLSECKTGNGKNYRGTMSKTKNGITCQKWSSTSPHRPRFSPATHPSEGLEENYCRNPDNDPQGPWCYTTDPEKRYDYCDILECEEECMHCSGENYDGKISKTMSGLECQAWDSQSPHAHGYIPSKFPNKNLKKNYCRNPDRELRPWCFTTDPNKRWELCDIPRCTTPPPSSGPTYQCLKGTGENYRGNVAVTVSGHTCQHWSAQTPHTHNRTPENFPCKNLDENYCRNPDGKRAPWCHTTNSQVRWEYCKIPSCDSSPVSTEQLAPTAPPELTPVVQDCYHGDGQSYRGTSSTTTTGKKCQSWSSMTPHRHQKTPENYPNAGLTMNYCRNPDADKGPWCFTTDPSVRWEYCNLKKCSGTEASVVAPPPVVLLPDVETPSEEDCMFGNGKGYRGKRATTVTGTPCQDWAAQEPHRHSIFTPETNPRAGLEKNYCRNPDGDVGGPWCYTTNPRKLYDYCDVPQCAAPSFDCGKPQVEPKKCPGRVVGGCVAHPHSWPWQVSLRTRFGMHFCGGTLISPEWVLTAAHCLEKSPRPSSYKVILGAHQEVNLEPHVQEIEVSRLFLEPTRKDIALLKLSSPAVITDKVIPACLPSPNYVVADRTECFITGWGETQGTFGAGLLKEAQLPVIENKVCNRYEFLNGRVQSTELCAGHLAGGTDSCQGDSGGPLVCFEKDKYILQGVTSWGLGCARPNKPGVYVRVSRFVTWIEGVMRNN

| IC50 [1] | Activity [2] | other results | SMILES |
| --- | --- | --- | --- |
| 2.8 nM | – | – | O=C(Nc1ccc(Cl)cc1C(=O)Nc1ccc(Cl)cn1)c1ccc(-c2ccccc2N2CCCCC2)cc1 |
| 6.2 nM | > 5 µM | – | Nc1ccc(C(=O)Nc2ccc(Br)cn2)c(NC(=O)c2ccc(-c3ccccc3S(N)(=O)=O)cc2)c1 |
| 5.3 nM | – | – | O=C(Nc1ccc(Cl)cc1C(=O)Nc1ccc(Cl)cn1)c1ccc(-c2cccc(N3CCCC3)c2)cc1 |
| 1.2 nM | – | Ki [3]: 0.3 nM; bioavailability [4]: < 1% | NC(N)=NCc1ccccc1-c1ccc(C(=O)Nc2ccc(Cl)cc2C(=O)Nc2ccc(Cl)cn2)cc1 |
| 4.1 nM | > 5 µM | Ki [3]: 1 nM | O=C(Nc1ccc(Cl)cc1C(=O)Nc1ccc(Cl)cn1)c1ccc(-c2ccccc2N2CCNCC2)cc1 |
| 9.5 nM | > 5 µM | bioavailability [4]: < 1% | N=C(N)NCc1cccc(-c2ccc(C(=O)Nc3ccc(Cl)cc3C(=O)Nc3ccc(Cl)cn3)cc2)c1 |
| 2 nM | > 5 µM | Ki [3]: 1 nM | CN(C)C(=N)c1cccc(-c2ccc(C(=O)Nc3ccc(Cl)cc3C(=O)Nc3ccc(Cl)cn3)cc2)c1 |
| 23 nM | 4.9 µM | – | NS(=O)(=O)c1ccccc1-c1ccc(C(=O)Nc2cnccc2C(=O)Nc2ccc(Cl)cn2)cc1 |
| 1.6 nM | > 5 µM | Ki [3]: 0.7 nM; bioavailability [4]: < 1% | N=C(N)c1cccc(-c2ccc(C(=O)Nc3ccc(Cl)cc3C(=O)Nc3ccc(Cl)cn3)cc2)c1 |
| 0.9 nM | > 5 µM | Ki [3]: 0.1 nM; bioavailability [4]: 100% | CN(C)c1ccccc1-c1ccc(C(=O)Nc2ccc(Cl)cc2C(=O)Nc2ccc(Cl)cn2)cc1 |
| 48 nM | > 5 µM | – | NS(=O)(=O)c1ccccc1-c1ccc(C(=O)Nc2ncccc2C(=O)Nc2ccc(Cl)cn2)cc1 |
| 2.8 nM | – | – | O=C(Nc1ccc(Cl)cc1C(=O)Nc1ccc(Cl)cn1)c1ccc(-c2ccccc2N2CCCC2)cc1 |
| 4.6 nM | 2.8 µM | – | Nc1ccc(NC(=O)c2ccc(-c3ccccc3S(N)(=O)=O)cc2)c(C(=O)Nc2ccc(Br)cn2)c1 |
| 0.2 nM | 1.4 µM | Ki [3]: 0.1 nM | CN(C)C(=N)c1ccccc1-c1ccc(C(=O)Nc2ccc(Cl)cc2C(=O)Nc2ccc(Cl)cn2)cc1 |
| 60 nM | – | – | CN(C)C(=N)c1ccc(-c2ccc(C(=O)Nc3ccc(Cl)cc3C(=O)Nc3ccc(Cl)cn3)cc2)cc1 |
| 3.5 nM | – | – | CN(C)c1cccc(-c2ccc(C(=O)Nc3ccc(Cl)cc3C(=O)Nc3ccc(Cl)cn3)cc2)c1 |
| 370 nM | – | – | CC(=O)Nc1ccc(NC(=O)c2ccc(-c3ccccc3S(N)(=O)=O)cc2)c(C(=O)Nc2ccc(Br)cn2)c1 |
| 32 nM | – | – | O=C(Nc1ccc(Cl)cc1C(=O)Nc1ccc(Cl)cn1)c1ccc(-c2cccc(N3CCCNCC3)c2)cc1 |
| 26 nM | > 5 µM | – | NS(=O)(=O)c1ccccc1-c1ccc(C(=O)Nc2cccnc2C(=O)Nc2ccc(Cl)cn2)cc1 |
| – | > 5 µM | Ki [3]: 0.2 nM | Nc1ccccc1-c1ccc(C(=O)Nc2ccc(Cl)cc2C(=O)Nc2ccc(Cl)cn2)cc1 |
| 128 nM | – | – | NS(=O)(=O)c1ccccc1-c1ccc(C(=O)Nc2ccc(-n3ccnc3)cc2C(=O)Nc2ccc(Br)cn2)cc1 |
| 1 nM | > 5 µM | Ki [3]: 0.2 nM; bioavailability [4]: 32% | O=C(Nc1ccc(Cl)cc1C(=O)Nc1ccc(Cl)cn1)c1ccc(-c2ccccc2N2CCC(O)CC2)cc1 |
| 4.4 nM | > 5 µM | Ki [3]: 1.8 nM | CC(=N)NCc1cccc(-c2ccc(C(=O)Nc3ccc(Cl)cc3C(=O)Nc3ccc(Cl)cn3)cc2)c1 |
| 16 nM | – | – | O=C(Nc1ccc(Cl)cc1C(=O)Nc1ccc(Cl)cn1)c1ccc(-c2cccc(N3CCCCC3)c2)cc1 |
| – | > 5 µM | – | N=C(N)NCc1ccccc1-c1ccc(C(=O)Nc2ccc(Cl)cc2C(=O)Nc2ccc(Cl)cn2)cc1 |

| IC50 [1] | Activity [2] | other results | SMILES |
| --- | --- | --- | --- |
| 23 nM | – | – | CN1CCN(c2cccc(-c3ccc(C(=O)Nc4ccc(Cl)cc4C(=O)Nc4ccc(Cl)cn4)cc3)c2)CC1 |
| 22 nM | – | – | CN1CCCN(c2cccc(-c3ccc(C(=O)Nc4ccc(Cl)cc4C(=O)Nc4ccc(Cl)cn4)cc3)c2)CC1 |
| 66 nM | – | – | N=C(N)c1ccc(-c2ccc(C(=O)Nc3ccc(Cl)cc3C(=O)Nc3ccc(Cl)cn3)cc2)cc1 |
| 3.4 nM | > 5 µM | IC50 [5]: > 10 µM; IC50 [6]: > 10 µM; IC50 [7]: 2100 nM; IC50 [8]: > 10 µM; IC50 [9]: > 10 µM | NS(=O)(=O)c1ccccc1-c1ccc(C(=O)Nc2ccccc2C(=O)Nc2ccc(Br)cn2)cc1 |
| 0.4 nM | > 5 µM | Ki [3]: 0.012 nM | O=C(Nc1ccc(Cl)cc1C(=O)Nc1ccc(Cl)cn1)c1ccc(-c2ccccc2N2CCC(C(=O)O)CC2)cc1 |
| 7 nM | – | – | O=C(Nc1ccc(Cl)cc1C(=O)Nc1ccc(Cl)cn1)c1ccc(-c2cccc(N3CCC(O)CC3)c2)cc1 |
| 4.1 nM | – | – | CNc1ccccc1-c1ccc(C(=O)Nc2ccc(Cl)cc2C(=O)Nc2ccc(Cl)cn2)cc1 |
| 1.8 nM | – | – | O=C(Nc1ccc(Cl)cc1C(=O)Nc1ccc(Cl)cn1)c1ccc(-c2cccc(N3CCC(C(=O)O)CC3)c2)cc1 |
| 1.9 nM | – | – | Nc1cccc(-c2ccc(C(=O)Nc3ccc(Cl)cc3C(=O)Nc3ccc(Cl)cn3)cc2)c1 |
| 12 nM | – | – | NS(=O)(=O)c1ccccc1-c1ccc(C(=O)NCCC(=O)Nc2ccc(Br)cn2)cc1 |
| 74 nM | – | – | O=C(Nc1ccc(Cl)cc1C(=O)Nc1ccc(Cl)cn1)c1ccc(-c2cccc(N3CCOCC3)c2)cc1 |
| 18 nM | 2.2 µM | – | NS(=O)(=O)c1ccccc1-c1ccc(C(=O)Nc2ccncc2C(=O)Nc2ccc(Cl)cn2)cc1 |
| 1550 nM | – | – | CN1CCN(c2ccc(NC(=O)c3ccc(-c4ccccc4S(N)(=O)=O)cc3)c(C(=O)Nc3ccc(Br)cn3)c2)CC1 |
| 4.1 nM | – | – | O=C(Nc1ccc(Cl)cc1C(=O)Nc1ccc(Cl)cn1)c1ccc(-c2ccccc2N2CCOCC2)cc1 |
| 3.5 nM | > 5 µM | Ki [3]: 0.9 nM | CN1CCN(c2ccccc2-c2ccc(C(=O)Nc3ccc(Cl)cc3C(=O)Nc3ccc(Cl)cn3)cc2)CC1 |
| 5.6 nM | > 5 µM | Ki [3]: 1.8 nM | O=C(Nc1ccc(Cl)cc1C(=O)Nc1ccc(Cl)cn1)c1ccc(-c2ccccc2N2CCCNCC2)cc1 |
| 39 nM | – | – | O=C(Nc1ccc(Cl)cc1C(=O)Nc1ccc(Cl)cn1)c1ccc(-c2cccc(N3CCNCC3)c2)cc1 |
| 6.7 nM | 3 µM | – | Nc1ccc(NC(=O)c2ccc(-c3ccccc3S(N)(=O)=O)cc2)c(C(=O)Nc2ccc(Cl)cn2)c1 |
| 3.1 nM | > 5 µM | Ki [3]: 0.8 nM | CN1CCCN(c2ccccc2-c2ccc(C(=O)Nc3ccc(Cl)cc3C(=O)Nc3ccc(Cl)cn3)cc2)CC1 |
| 0.7 nM | – | Ki [3]: 0.1 nM; bioavailability [4]: < 1% | CC(N)=NCc1ccccc1-c1ccc(C(=O)Nc2ccc(Cl)cc2C(=O)Nc2ccc(Cl)cn2)cc1 |
| 67 nM | – | – | NCc1ccccc1-c1ccc(C(=O)Nc2ccccc2C(=O)Nc2ccc(Cl)cn2)cc1 |
| 2.3 nM | – | – | CNc1cccc(-c2ccc(C(=O)Nc3ccc(Cl)cc3C(=O)Nc3ccc(Cl)cn3)cc2)c1 |
| 6.7 nM | > 5 µM | – | NS(=O)(=O)c1ccccc1-c1ccc(C(=O)Nc2ccccc2C(=O)Nc2ccc(Cl)cn2)cc1 |
| – | > 5 µM | – | CC(=N)NCc1ccccc1-c1ccc(C(=O)Nc2ccc(Cl)cc2C(=O)Nc2ccc(Cl)cn2)cc1 |
